Among the data in ChEMBL document CHEMBL1147890, “Synthesis of the new pseudo-symmetrical tamoxifen derivatives and their anti-tumor activity” (Bioorg Med Chem Lett, 2007) are Activity and IC50 values, retold here.

The source made the active and inactive calls. The calls are words filed in the database; no cut-off is given here. Where only a bound is given, the exact number is not on record here.

In experiment [1] the test system is HL-60. The experiment is described as follows: Antitumor activity against HL60 cells at 7.5 uM after 6 hrs by MTT assay. It is filed as functional, Homo sapiens. The essentials:
(§1)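 HL-60 human acute promyelocytic leukemia cells exposed for 0–6 h at final 2.5, 5, 7.5 and 10 µM. Viability read by MTT (mitochondrial succinic dehydrogenase reduces dye to formazan). Growth rate expressed against formazan absorbance at 0 h set to 1.0. SD, n = 5. IC50 taken as median growth-inhibitory concentration at 3 h or 6 h.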
On the technique in general: Tetrazolium assays rely on reduction of a dye to a coloured formazan, in cell work by metabolically active cells.

The test system of experiment [2] is HL-60. The experiment is described as follows: Antitumor activity against HL60 cells at 10 uM after 6 hrs by MTT assay. It is filed as functional, Homo sapiens. The essentials: as §1
Experiment [3] deals with HL-60. The experiment is described as follows: Antitumor activity against HL60 cells after 6 hrs by MTT assay. The class given is functional, cell-based. Particulars: Homo sapiens, HL-60, 6 h. The essentials: as §1
The subject of experiment [4] is HL-60. The experiment is described as follows: Induction of apoptosis in HL60 cells assessed as DNA fragmentation at 9 uM by agarose gel electrophoresis. The class given is functional, cell-based. The conditions noted are these: Homo sapiens. The essentials:
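Apoptosis versus necrosis judged by oligonucleosomal DNA cleavage on agarose gel electrophoresis. HL-60 cells treated 6 h at 9 µM final. Controls were medium only, tamoxifen, ethanol and actinomycin D.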

The subject of experiment [5] is HL-60. The experiment is described as follows: Antitumor activity against HL60 cells at 5 uM after 6 hrs by MTT assay. It is filed as functional, Homo sapiens. A digest of the protocol: as §1
For experiment [6], the system named is HL-60. The experiment is described as follows: Antitumor activity against HL60 cells at 5 ug/ml after 4 hrs by MTT assay. The class given is functional, Homo sapiens. The essentials:
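HL-60 cells given 5 µg/mL. Viability measured by MTT formazan absorbance after 4 h and expressed relative to the 0 h reading.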

Experiment [7] deals with HL-60. The experiment is described as follows: Antitumor activity against HL60 cells after 3 hrs by MTT assay. The class given is functional, cell-based. Particulars: Homo sapiens, HL-60, 3 h. A digest of the protocol: as §1

With `CCC(=C(c1ccc(OCCN2CCCCC2)cc1)c1ccc(OCCN2CCCCC2)cc1)c1ccccc1`, the Activity with HL-60 [1] and in the experiment on HL-60 [2] was more than 80% in each case. In the experiment with HL-60 [3], this compound gave an IC50 of 5 µM. In addition, the result in the experiment on HL-60 [4] was Active.

Consider `CCC(=C(c1ccc(OCCN2CCCC2)cc1)c1ccc(OCCN2CCCC2)cc1)c1ccccc1`, for which the Activity in the experiment with HL-60 [5], in the experiment with HL-60 [1], in the experiment on HL-60 [2] and with HL-60 [6] was more than 90% in each case. The results for the half-inhibitory concentration (IC50) with HL-60 [3] and with HL-60 [7] were 3 µM and 4 µM, respectively. In the experiment with HL-60 [4], the outcome was Active.

The term IC50 denotes the midpoint of a concentration-inhibition curve. Higher therefore signals a need for much substance.
